Measurements as given in article PMC4706624 (International Journal for Parasitology: Drugs and Drug …, 2015).
“And” between values parts separate entries of the source, which are not always exact repeats. Equal values may be shown once. “Also recorded” adds a separate entry of the source.

What was measured:
[1] = molecular target: T1, PvENT1 (Plasmodium vivax, UniProt A5K8B0); assay: Inhibition of [3H]uridine uptake into PvENT1-expressing yeast; type: cell-based; conditions: for fold lower IC50 of PvENT1 than PfENT1: PvENT1 vs PfENT1
T1 sequence (A5K8B0 1-416): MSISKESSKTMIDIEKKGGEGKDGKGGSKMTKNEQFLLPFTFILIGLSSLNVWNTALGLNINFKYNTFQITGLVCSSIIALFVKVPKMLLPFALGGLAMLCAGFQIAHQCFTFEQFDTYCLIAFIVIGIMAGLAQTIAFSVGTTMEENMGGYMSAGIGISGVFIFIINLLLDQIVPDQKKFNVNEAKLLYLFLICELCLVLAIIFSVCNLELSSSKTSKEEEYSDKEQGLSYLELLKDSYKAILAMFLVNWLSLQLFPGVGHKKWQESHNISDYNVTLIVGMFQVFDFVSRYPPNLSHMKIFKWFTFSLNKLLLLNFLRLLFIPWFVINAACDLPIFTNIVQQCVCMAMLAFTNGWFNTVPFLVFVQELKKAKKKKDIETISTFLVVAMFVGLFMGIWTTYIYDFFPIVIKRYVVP

[2] = molecular target: T1, PvENT1; assay: Inhibition of [3H]adenosine uptake into PvENT1-expressing yeast; type: cell-based
[3] = test system: empty vector (EV) purine auxotrophic yeast; assay: Growth of empty vector; type: cell-based, Saccharomyces cerevisiae
Outline: (§1)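 Yeast strain was MATa his3Δ1 leu2Δ0 met15Δ0 ura3Δ0 fui1Δ::KanMX4 ade2Δ::hphNT1 carrying pCM189 (empty or PvENT1). Cells grown to mid-log in SDM-adenine were washed three times in water, diluted to 4 × 10^6 cells/mL, and added 1:1 to adenine or adenosine serially diluted in 2× purine-free SDM.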

[4] = test system: PvENT1-expressing purine auxotrophic yeast; assay: Growth of PvENT1-expressing purine auxotrophic yeast with a sole purine source; type: cell-based; conditions: Saccharomyces cerevisiae, read-out: growth EC50
Outline: as §1

[5] = test system: PfENT1; conditions: read-out: PfENT1 IC50; ref Riegelhaupt et al., 2010a; cited from earlier work
[6] = test system: hENT1; conditions: ref Griffiths et al., 1997, Baldwin et al., 2004, cited from earlier work
[7] = IC50 for inhibition of [^3H]Adenosine by indicated pyrimidine, 50 nM [3H]adenosine, 15 min, PvENT1-expressing yeast, mean ± SD
[8] = [^3H]Adenosine uptake inhibition IC50, hENT1 inhibitors and toxic purine analogs, 50 nM [3H]adenosine, concentrations up to 20 mM, mean ± SD, n = 3
[9] = IC50 for inhibition of [^3H]Uridine by indicated purine, 250 nM [3H]uridine, 15 min, PvENT1-expressing yeast, mean ± SD
[10] = IC50 for inhibition of [^3H]substrate uptake by the indicated purine, WT, Table 4, WT PvENT1, radiolabel [3H]adenosine (#)
[11] = hENT1 inhibitors and toxic purine analogs, 50 nM [3H]adenosine, concentrations up to 20 mM, mean ± SD, n = 3
[12] = read-out: [^3H]Adenosine uptake inhibition IC50, hENT1 inhibitors and toxic purine analogs, 50 nM [3H]adenosine, concentrations up to 20 mM, mean ± SD, n = 3

Nc1nc2c(ncn2[C@H]2C[C@H](O)[C@@H](CO)O2)c(=O)[nH]1 [2-deoxyguanosine]
IC50 ([1]; read-out: IC50 for inhibition of [^3H]Uridine by indicated purine, 250 nM [3H]uridine, 15 min, PvENT1-expressing yeast, mean ± SD): 20.5 ± 4.8 µM

O=c1[nH]c(=O)n([C@@H]2O[C@H](CO)[C@@H](O)[C@H]2O)cc1F [5-Fluorouridine (5-FUrd), 5-Fluorouridine]
IC50 [2, 7]: 1770 ± 302 µM
IC50 ([2]; IC50 for inhibition of [^3H]adenosine uptake, 50 nM [3H]adenosine): 1700 µM

Sc1ncnc2nc[nH]c12 [6-mercaptopurine]
IC50 [2, 8]: 160 µM and 158 µM

Nc1ncnc2[nH]cnc12 [Adenine]
IC50 [1, 9]: 1430 ± 736 µM
IC50 of nucleobase relative to the corresponding nucleoside ([1]; PvENT1-expressing yeast): one order of magnitude higher
EC50 ([3]; Saccharomyces cerevisiae, read-out: growth EC50): 39 ± 2 µM
EC50 [4]: 27 ± 2 µM

Nc1ncnc2c1ncn2[C@@H]1O[C@H](CO)[C@@H](O)[C@H]1O [Adenosine]
IC50 [5]: ~650 µM
IC50 [1, 9]: 142 ± 34 µM
IC50 ([1]; IC50 for inhibition of [^3H]substrate uptake by the indicated purine, WT, Table 4, WT PvENT1, radiolabel [3H]uridine): 167 ± 52 µM
fold lower IC50 of PvENT1 than PfENT1 [1]: 4–5 fold
growth EC50 ([3]; EV yeast, liquid media, sole purine source): failed to grow
EC50 [4]: 394 ± 85 µM

Nc1cc[nH]c(=O)n1 [Cytosine]
IC50 [2, 7]: 6140 ± 1030 µM
effect on radiolabel uptake into PvENT1-expressing yeast (in words) ([2]; [3H]adenosine uptake for pyrimidines): slight inhibition

OCCN(CCO)c1nc(N2CCCCC2)c2nc(N(CCO)CCO)nc(N3CCCCC3)c2n1 [Dipyridamole, dipyridamole]
PvENT1 IC50 relative to hENT1 ([2]; PvENT1 vs human ENT1): 1000 fold
IC50 [2, 8]: ~40 µM and 40 µM
concentration range inhibiting hENT1 [6]: 5 to 20 nM

Nc1nc2nc[nH]c2c(=O)[nH]1 [Guanine]
IC50 [1, 9]: 6340 ± 2950 µM

Nc1nc2c(ncn2[C@@H]2O[C@H](CO)[C@@H](O)[C@H]2O)c(=O)[nH]1 [Guanosine]
IC50 [1, 9]: 14.9 ± 1.4 µM

O=c1[nH]cnc2nc[nH]c12 [Hypoxanthine]
IC50 [5]: ~480 µM
IC50 [2, 10]: 141 ± 24 µM
IC50 [1, 9]: 99 ± 30 µM
fold lower IC50 of PvENT1 than PfENT1 [1]: 4–5 fold

OC[C@H]1O[C@@H](n2cnc3c(O)ncnc32)[C@H](O)[C@@H]1O [Inosine]
IC50 [2, 10]: 5 ± 4 µM
IC50 [1, 9]: 3.8 ± 1.4 µM

O=[N+]([O-])c1ccc(CSc2ncnc3c2ncn3C2OC(CO)C(O)C2O)cc1 (stereo not drawn) [NBMPR, 4-nitrobenzylthioinosine]
[^3H]Adenosine uptake inhibition IC50 [2, 11]: did not inhibit; also recorded: not sensitive
[^3H]Adenosine uptake inhibition IC50 ([2]; hENT1 inhibitors and toxic purine analogs, 50 nM [3H]adenosine, concentrations up to 20 mM, mean ± SD, n = 3, listed as 4-nitrobenzylthioinosine (NBMPR)): no effect
IC50 [2, 12]: > 20000 µM
concentrations inhibiting hENT1 ([6]; in words): sub-nanomolar

Cc1cn([C@H]2C[C@H](O)[C@@H](CO)O2)c(=O)[nH]c1=O [Thymidine]
IC50 [2, 7]: 183 ± 53 µM

Cc1c[nH]c(=O)[nH]c1=O [Thymine]
IC50 [2, 7]: 564 ± 145 µM

Nc1ncnc2c1ccn2[C@@H]1O[C@H](CO)[C@@H](O)[C@H]1O [Tubercidin, tubercidin (7-deaza-adenosine)]
[^3H]Adenosine uptake inhibition IC50 [2, 11]: failed to inhibit
IC50 [2, 12]: > 20000 µM

O=c1cc[nH]c(=O)[nH]1 [Uracil]
IC50 [2, 7]: 3390 ± 1170 µM

O=c1ccn([C@@H]2O[C@H](CO)[C@@H](O)[C@H]2O)c(=O)[nH]1 [Uridine]
IC50 [2, 7]: 1730 ± 809 µM

O=c1[nH]c(=O)c2[nH]cnc2[nH]1 [Xanthine]
IC50 [1, 9]: 2550 ± 189 µM

O=c1[nH]c(=O)c2ncn([C@@H]3O[C@H](CO)[C@@H](O)[C@H]3O)c2[nH]1 [Xanthosine]
IC50 [1, 9]: 4310 ± 2870 µM
